Assay outcomes deposited in PubChem BioAssay by Broad Institute.
Cneo AK release: Cryptococcus neoformans lysis via adenylate kinase release; AID 651654; C. neoformans lysis, adenylate kinase release luminescence, 4 h; normalised: neutral wells 0, clomiphene wells 100; lysis activity, % at 15 µM; actives 0.2% (n = 360,000);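 active = mean lysis activity across replicates of at least 80%, whatever share of replicates individually reach that level; inactive = mean lysis activity below 80%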
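read-out = cell lysis signal | test system = log-phase Cryptococcus neoformans yeast cells | input = cells at 5 × 10^6 per mL | medium = fresh YPD growth medium | signal = luminescent adenylate kinase detection reagent | timing = 4 h at 37 °C static, read 1 h later | dosing = single dose | controls = Clomiphene as positive lysis control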
Statin myotox sup: suppression of simvastatin myotoxicity. C2C12 myotubes + simvastatin, ATP luminescence, 48 h; scaled: DMSO 0, geranylgeraniol control 100. rescue of ATP level, % at 7.49 µM. actives 0.78% (n = 330,000);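 active = mean ATP rescue above about 67%, or every replicate alone reaching that limit, limit read from the data, passing the limit was not always enough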;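 note: myotubes were challenged with 10 µM simvastatin during compound exposure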
SUMO Mot1 rescue: inhibitors of SUMOylation pathway: yeast Mot1-301 growth rescue | AID 2716 | growth rescue, % at 18.8 µM | S. cerevisiae Mot1-301 growth rescue, ATP luminescence, 38.5C; percent above DMSO median, 100 means doubled | actives 1% (n = 320,000);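 active = every valid replicate shows activation above 250% relative to neutral control wells; inactive = the rest, any valid replicate at or below 250%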;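 note: OY570 slx delta 5 strain wells were the positive control but not used for scaling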
* = called active by the depositor. Sampled rows, rich in hits. Any-hit rate of the full collection: about 1.5%.

CC(=O)NC[C@@H]1[C@@H](c2ccc(-c3cccc(F)c3)cc2)[C@H](CO)N1C(C)=O was read as Cneo AK release 2 and Statin myotox sup -21.
Screening CC(C)CC#Cc1cnc2c(c1)C(=O)N([C@H](C)CO)C[C@H](C)[C@@H](CN(C)C(=O)c1cnccn1)O2 returned Cneo AK release 1 and Statin myotox sup 11.
`COc1ccc(S(=O)(=O)Nc2ccc3c(c2)C(=O)N([C@@H](C)CO)C[C@H](C)[C@H](CN(C)C(=O)c2ccccc2)OCCCC[C@@H](C)O3)cc1` gave Cneo AK release -2 and Statin myotox sup 0.
For CCNC(=O)C[C@@H]1CC[C@@H]2[C@H](COC[C@@H](O)CN2C(=O)Nc2ccc(C(F)(F)F)cc2)O1 the results were Cneo AK release 1 and Statin myotox sup -46.
Cc1ccc(S(=O)(=O)Nc2ccc3c(c2)CC(=O)N([C@H](C)CO)C[C@@H](C)[C@@H](CN(C)C(=O)Nc2c(C)noc2C)O3)cc1 was read as Cneo AK release -1 and Statin myotox sup -5.
For BrC(/C=C\c1ccccc1)=N/Nc1nc(N2CCOCC2)nc(N2CCOCC2)n1 the results were SUMO Mot1 rescue 320*.
Screening CO[C@H]1CN(C)C(=O)c2cc(NC(=O)C3CC3)ccc2OC[C@H](C)N(Cc2ccccc2)C[C@@H]1C returned Cneo AK release 4 and Statin myotox sup -10.
CCCN1C[C@H](C)[C@@H](OC)CN(C)C(=O)c2cc(NC(=O)c3cccc(F)c3)ccc2OC[C@H]1C was read as Cneo AK release 117* and Statin myotox sup 11.
C[C@@H]1CN([C@@H](C)CO)C(=O)Cc2cc(NS(C)(=O)=O)ccc2O[C@@H]1CN(C)Cc1ccc(C(=O)O)cc1 was read as Cneo AK release 1 and Statin myotox sup 5.
Screening O=C(c1ccccc1Cl)N1CCN(Cc2ccc3c(c2)OCO3)CC1 returned Cneo AK release -4, Statin myotox sup 4 and SUMO Mot1 rescue 3.
`CCC(=O)N1C[C@H](O)COC[C@H]2O[C@@H](CC(=O)NCC3CCCCC3)CC[C@@H]21` gave Cneo AK release 5 and Statin myotox sup 5.
For COc1ccc(S(=O)(=O)N(C)C[C@H]2Oc3ccc(NS(C)(=O)=O)cc3CC(=O)N([C@@H](C)CO)C[C@@H]2C)cc1 the results were Cneo AK release 1 and Statin myotox sup -26.
CS(=O)(=O)c1nc(S(=O)(=O)c2ccc(Cl)cc2)c(N2CCC(O)CC2)s1 was read as Cneo AK release -2, Statin myotox sup 85* and SUMO Mot1 rescue 7.
`O=C(C[C@@H]1CC[C@H](NC(=O)CN2CCOCC2)[C@H](CO)O1)NCc1cccc(F)c1` gave Cneo AK release -8 and Statin myotox sup 5.
CN(C)CCN1C(=O)NC(C)(c2ccc([N+](=O)[O-])cc2)C1=O (centres undefined) was read as Cneo AK release 0, Statin myotox sup 6 and SUMO Mot1 rescue -11.
`O=C1c2ccccc2C(=O)N1CCC1=CCCCC1` gave Cneo AK release -2 and Statin myotox sup 122*.
CSc1nc(-c2ccco2)nn1S(=O)(=O)c1ccc(C)cc1 was read as Cneo AK release 0, Statin myotox sup -3 and SUMO Mot1 rescue -1.
For OC[C@@H]1[C@H]2c3ccccc3OC1(CO)N=C1SCc3ccccc3CN12 the results were Cneo AK release -1.
COc1ccc2c(c1)OC[C@H]1[C@H]2N2C(=O)c3cc(Cl)ccc3NC(=O)[C@@]2(C)[C@H]1c1ccccc1 was read as Cneo AK release -35, Statin myotox sup -8 and SUMO Mot1 rescue 157.
For Cc1ccc(NC(=O)COc2ccc(/C=C3/SC(=Nc4ccccc4)N(Cc4cccnc4)C3=O)cc2)cc1 the results were Statin myotox sup 80* and SUMO Mot1 rescue -7.
`O=C(C[C@H]1CC[C@H]2[C@@H](COC[C@H](O)CN2Cc2cccc(C(F)(F)F)c2)O1)NCc1ccccc1` gave Cneo AK release -1 and Statin myotox sup -3.
Screening C[C@@H]1CN([C@H](C)CO)C(=O)CCCn2cc(nn2)CO[C@@H]1CN(C)C(=O)CCCN(C)C returned Cneo AK release 105* and Statin myotox sup -14.
Screening CC(=O)OCC(OC(C)=O)C(OC(C)=O)C(OC(C)=O)C(=O)Nc1ccc(C)cc1 (centres undefined) returned Cneo AK release 0, Statin myotox sup -1 and SUMO Mot1 rescue 2.
CCN1CCN(Cc2ccc(NC(=O)c3cc(NC(=O)c4nccnc4N)cc(OC)c3)cc2C(F)(F)F)CC1 was read as Cneo AK release -5, Statin myotox sup -11 and SUMO Mot1 rescue 353*.
For O=C(CCCCn1c(=O)c2ccccc2n(CC(=O)NC2CCCC2)c1=O)NCc1ccco1 the results were Cneo AK release -1, Statin myotox sup 2 and SUMO Mot1 rescue 130.
`O=C(C[C@H]1CC[C@@H]2[C@H](COC[C@H](O)CN2CCC(F)(F)F)O1)NCc1ccc(Oc2ccccc2)cc1` gave Cneo AK release 1 and Statin myotox sup 72*.
For O=C1OCC/C1=C\c1ccc2c(c1)OCO2 the results were Cneo AK release 1, Statin myotox sup 3 and SUMO Mot1 rescue -17.
Screening O=C(NCc1ccccc1)C1CCC(CNS(=O)(=O)c2cccs2)CC1 (centres undefined) returned Cneo AK release 2, Statin myotox sup 97* and SUMO Mot1 rescue -27.
C=CCNC(=O)[C@H]1[C@@H]2C(=O)O[C@@H](c3ccccc3)[C@@H](c3ccccc3)N2[C@@H](c2ccc(OCCO)cc2)[C@]12C(=O)Nc1ccccc12 was read as Cneo AK release 1.
COCCNC(=O)C[C@@H]1C[C@H]2c3cc(NC(=O)c4cccnc4)ccc3O[C@H]2[C@H](CO)O1 was read as Cneo AK release 3 and Statin myotox sup -3.
Screening CO[C@@H]1CN(C)C(=O)c2ccc(NC(=O)Nc3cccc(F)c3)cc2OC[C@@H](C)N(C(C)=O)C[C@H]1C returned Cneo AK release -5 and Statin myotox sup 5.
`C[C@@H]1CCCCO[C@@H](CN(C)C(=O)c2ccncc2)[C@@H](C)CN([C@H](C)CO)C(=O)c2cc(NS(=O)(=O)c3ccc(F)cc3)ccc2O1` gave Cneo AK release -4.
Screening CCS(=O)(=O)Nc1ccc2c(c1)C(=O)N(C)C[C@H](OC)[C@@H](C)CN(Cc1nccs1)[C@H](C)CO2 returned Cneo AK release -9 and Statin myotox sup -6.
Screening CCOC(=O)C1CCCN(C(=O)/C=C/c2cc(OC)c(OC)c(OC)c2)C1 (centres undefined) returned SUMO Mot1 rescue 3.
Screening CC(C)(C)c1cc(CCC(=O)NCC2CCCO2)cc(C(C)(C)C)c1O (centres undefined) returned Cneo AK release 3, Statin myotox sup 1 and SUMO Mot1 rescue 298*.
